Experimental data of several laboratories.
Protocols differ between the studies behind these lines.
Target: Ephrin type-B receptor 2 (EPHB2, Homo sapiens, UniProt P29323)
Sequence (P29323 19-1055, as in one of the studies): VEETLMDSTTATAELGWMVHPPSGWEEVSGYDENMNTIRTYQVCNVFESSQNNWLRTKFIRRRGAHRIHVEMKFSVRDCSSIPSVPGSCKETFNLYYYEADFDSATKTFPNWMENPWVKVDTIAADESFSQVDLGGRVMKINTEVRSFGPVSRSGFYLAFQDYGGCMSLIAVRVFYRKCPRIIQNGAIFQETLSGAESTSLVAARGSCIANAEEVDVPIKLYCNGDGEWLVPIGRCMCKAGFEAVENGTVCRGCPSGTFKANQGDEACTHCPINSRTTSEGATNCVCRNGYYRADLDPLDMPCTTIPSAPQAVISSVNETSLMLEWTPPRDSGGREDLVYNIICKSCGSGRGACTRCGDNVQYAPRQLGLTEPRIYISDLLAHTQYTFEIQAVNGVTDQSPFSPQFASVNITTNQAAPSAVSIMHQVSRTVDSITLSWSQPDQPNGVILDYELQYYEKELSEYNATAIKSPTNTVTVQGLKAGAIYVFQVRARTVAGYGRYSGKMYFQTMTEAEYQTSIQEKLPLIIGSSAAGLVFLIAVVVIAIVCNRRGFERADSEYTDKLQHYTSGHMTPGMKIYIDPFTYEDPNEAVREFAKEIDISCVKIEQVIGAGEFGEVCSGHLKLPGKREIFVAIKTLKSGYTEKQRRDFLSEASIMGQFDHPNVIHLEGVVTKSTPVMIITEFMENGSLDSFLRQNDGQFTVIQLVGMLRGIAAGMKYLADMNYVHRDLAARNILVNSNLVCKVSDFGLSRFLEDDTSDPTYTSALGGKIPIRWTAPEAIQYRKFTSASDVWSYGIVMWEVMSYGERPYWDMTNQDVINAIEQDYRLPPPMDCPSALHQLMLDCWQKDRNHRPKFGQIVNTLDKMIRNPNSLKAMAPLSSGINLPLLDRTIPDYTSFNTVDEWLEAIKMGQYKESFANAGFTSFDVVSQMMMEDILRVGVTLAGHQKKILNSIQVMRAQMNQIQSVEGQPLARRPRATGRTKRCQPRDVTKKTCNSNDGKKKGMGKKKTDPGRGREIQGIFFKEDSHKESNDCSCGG

CN(C)c1nccc(-c2cnc3ncccn23)n1  remaining binding (binding; 1 µM): 92%
O=C(NC[C@@H]1[C@H]2CN(C(=O)OCc3cc(C(F)(F)F)cc(C(F)(F)F)c3)C[C@@H]12)c1ccc2[nH]nnc2c1  remaining binding (cell-free assay; competition with immobilised ligand; 1 µM): 100%
COc1cnc(Nc2cccc(S(N)(=O)=O)c2)nc1N1CCN(c2ccccc2)CC1  remaining binding (binding; competition with immobilised ligand; 1 µM): 100%
O=C(c1ccc(Nc2ncc(Cl)c(-c3ccc(Cl)s3)n2)cc1)N1CCC(N2CCCC2)CC1  remaining binding (binding; competition with immobilised ligand; 1 µM): 88%
c1cncc(-c2cccc(Nc3nccc(NC4CCCCC4)n3)c2)c1  remaining binding (binding; competition with immobilised ligand; 10 µM): 90%
COCCOc1nc(-c2ccc(Cl)nc2)nc2c1CN(C(=O)c1ncn3ccccc13)CC2  remaining binding (cell-free assay; competition with immobilised ligand; 0.1 µM): 79%
N[C@H]1CCN(c2nccc(-c3cnn4ncccc34)n2)C1  remaining binding (binding; 1 µM): 100%
O=C(Nc1c[nH]nc1C(=O)NC1CCNCC1)c1cc(F)cc(F)c1  remaining binding (binding; competition with immobilised ligand; 1 µM): 100%
C[C@H]1CCN(c2nccc(-c3cnn4ncccc34)n2)C1  remaining binding (binding; 1 µM): 0%
Cc1nccc(COC(=O)N2C[C@@H]3[C@@H](CNC(=O)c4ccc5[nH]nnc5c4)[C@@H]3C2)n1  remaining binding (cell-free assay; competition with immobilised ligand; 1 µM): 100%
CN(C)c1nccc(-c2cnn3ncccc23)n1  remaining binding (binding; 1 µM): 71%
FC(F)(F)Oc1cccc(-c2cnc3ccc(-c4ccncc4)nn23)c1  remaining binding (cell-free assay; competition with immobilised ligand; 5 µM): 96%
CO[C@@H](C)c1c(Nc2ccc([C@H](N(C)C(=O)C3CCS(=O)(=O)CC3)C(F)(F)F)cc2)cnc2cc(Cl)nn12  remaining binding (cell-free assay; competition with immobilised ligand; 1 µM): 76%
CN(CCCC(F)(F)F)c1nccc(-c2cnn3ncccc23)n1  remaining binding (binding; 1 µM): 84%
O=C(NCCCN1CCOCC1)c1ccc(Nc2nccc(-c3cc4ccccc4s3)n2)cc1  remaining binding (binding; competition with immobilised ligand; 1 µM): 98%
CNC(=O)[C@@H]1CC[C@@H](n2c(-c3ccc4cnccc4c3)nc3ccc(C(=O)NCc4cccc(C(N)=O)c4)cc32)C1  remaining binding (binding; competition with immobilised ligand; 1 µM): 96%
O=C(NCCCN1CCOCC1)c1ccc(Nc2ncc(Cl)c(-c3ccc(Cl)s3)n2)cc1  remaining binding (binding; competition with immobilised ligand; 1 µM): 100%
CO[C@H]1CC[C@H](CNc2ccc(S(=O)(=O)NC(=O)c3ccc(N4CCN(CC5=C(c6ccc(Cl)cc6)CC(C)(C)CC5)CC4)cc3Oc3cnc4[nH]ccc4c3)cc2[N+](=O)[O-])CC1  remaining binding (cell-free assay; competition with immobilised ligand; 1 µM): 75%
CN(C)c1ncc(F)c(-c2cnn3ncccc23)n1  remaining binding (binding; 1 µM): 100%
